According to ChEMBL document CHEMBL1128731, “Furanfurin and thiophenfurin: two novel tiazofurin analogues. Synthesis, structure, antitumor activity, and interactions with inosine monophosphate dehydrogenase” (J Med Chem, 1995):

Legend:
Homo sapiens = species: Homo sapiens; assay: Inhibitory concentration range against human bone marrow; type: functional, organism-based
In short: (§1)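 Antiproliferative assay scoring [125I]-5-iodo-2'-deoxyuridine incorporation into DNA after 72 h drug–cell contact. Run on normal human bone marrow from five donors and in three assays on HL-60. Ratio is antilog(mean log IC50 or IC90) on bone marrow over the same on HL-60. Range limits are antilog(mean log IC50 ± 2SD).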

K562 [1] = assay: Compound was tested for its effect on ATP ribonucleotide levels of K562 cell at 10 uM concentration; type: functional, Homo sapiens
In short: (§2)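 K562 cells (1×10^7) were treated with saline or agent for 2 h at 37 °C, harvested by centrifugation and washed with cold saline. They were extracted with cold 10% trichloroacetic acid, neutralized with 0.5 M tri-n-octylamine in freon, and analyzed by HPLC. Levels are in nmol/g and expressed as % of saline control. Significance was set at p < 0.05.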

K562 [2] = assay: Compound was tested for its effect on NAD ribonucleotide levels of K562 cell at 100 uM concentration; type: functional, Homo sapiens; in short: as §2
K562 [3] = assay: Compound was tested for its effect on GTP ribonucleotide levels of K562 cell at 100 uM concentration; type: functional, Homo sapiens; in short: as §2
Mus musculus [4] = assay: Average weight change of mice from onset to termination of drug treatment at 100 mg/kg dose; early death due to toxicity; type: functional, organism-based; parameters: dose 100 mg/kg
In short: (§3)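 Female BD2F1 mice (8 weeks, 20–22 g), eight per group, injected ip with 10^5 L1210 cells on day 0. From 24 h later, drug in 0.9% NaCl was given ip once daily for 9 days. Body weight change was averaged from onset to termination of treatment. Early deaths from toxicity were recorded.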

Mus musculus [5] = assay: Compound was tested for ratio of survival time of treated to control mice x100 at 25 mg/kg dose; type: functional
In short: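 Female BD2F1 mice (8 weeks old, 20–22 g), eight per group, injected ip with 10^5 L1210 leukemia cells on day 0. Starting 24 h later, drug dissolved in 0.9% NaCl given ip once daily for 9 consecutive days. % T/C = survival time of treated/control mice × 100. Body weight change tracked from start to end of treatment.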

K562 [6] = assay: Compound was tested for its effect on UDP ribonucleotide levels of K562 cell at 50 uM concentration; type: functional, Homo sapiens; in short: as §2
K562 [7] = assay: Compound was tested for its effect on UTP ribonucleotide levels of K562 cell at 50 uM concentration; type: functional, Homo sapiens; in short: as §2
K562 [8] = assay: Compound was tested for its effect on IMP ribonucleotide levels of K562 cell at 10 uM concentration; type: functional, Homo sapiens; in short: as §2
K562 [9] = assay: Compound was tested for its effect on IMP ribonucleotide levels of K562 cell at 50 uM concentration; type: functional, Homo sapiens; in short: as §2
K562 [10] = assay: Compound was tested for its effect on ADP ribonucleotide levels of K562 cell at 100 uM concentration; type: functional, Homo sapiens; in short: as §2
K562 [11] = assay: Compound was tested for its effect on ADP ribonucleotide levels of K562 cell at 10 uM concentration; type: functional, Homo sapiens; in short: as §2
K562 [12] = assay: Compound was tested for its effect on IMPDH activity against K562 cells at 10 uM concentration; type: functional, Homo sapiens
In short: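 Log-phase K562 cells (1×10^6/mL) were exposed to saline or agent for 2 h at 37 °C, washed and lysed (Tris-HCl pH 7.4, NaCl, MgCl2, 0.5% NP-40, aprotinin). The cleared supernatant was incubated 30 min at 37 °C with 286 μM [2,8-3H]IMP and 1 mM NAD. Tritium release was counted by scintillation. Activity is nmol XMP/h/mg protein, also given as % of control.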

Mus musculus [13] = assay: Average weight change of mice from onset to termination of drug treatment at 400 mg/kg dose; early death due to toxicity; type: functional, organism-based; parameters: dose 400 mg/kg; in short: as §3
K562 [14] = assay: compound was tested for its effect on IMPDH activity against K562 cells at 50 uM concentration; type: functional, Homo sapiens
In short: (§4)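 K562 cells (1×10^6/mL, log phase) exposed 2 h at 37 °C to 10, 50 or 100 μM drug, or to saline. Cells washed and lysed in Tris-HCl pH 7.4/NaCl/MgCl2/NP-40/aprotinin, and the 13000g supernatant used as enzyme. Enzyme incubated 30 min at 37 °C with 286 μM [2,8-3H]IMP and 1 mM NAD. Tritium release counted; activity in nmol XMP/h/mg protein, as % of saline control.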

K562 [15] = assay: Compound was tested for its effect on CTP ribonucleotide levels of K562 cell at 10 uM concentration; type: functional, Homo sapiens; in short: as §2
K562 [16] = assay: Compound was tested for its effect on UDP ribonucleotide levels of K562 cell at 100 uM concentration; type: functional, Homo sapiens; in short: as §2
K562 [17] = assay: Compound was tested for its effect on UMP ribonucleotide levels of K562 cell at 10 uM concentration; type: functional, Homo sapiens; in short: as §2
HL-60 = assay: Inhibitory concentration against HL-60 human promyelocytic leukemia; type: functional, cell-based
In short: (§5)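 Cells in log phase plated with a range of drug concentrations (B16 5×10^3 cells/well; P388, L1210, LLC 10^4 cells/well; HL-60, K562, LoVo 2.5×10^5 cells/well). Growth read by modified MTT after 72 h drug contact at 37 °C. IC50 taken as the concentration reducing optical absorption by 50%, from Chou regression analysis. Maximum concentration tested 200 μM.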

K562 [18] = assay: Compound was tested for its effect on UMP ribonucleotide levels of K562 cell at 50 uM concentration; type: functional, Homo sapiens; in short: as §2
K562 [19] = assay: compound was tested for its effect on IMPDH activity against K562 cells at 10 uM concentration; type: functional, Homo sapiens; in short: as §4
K562 [20] = assay: compound was tested for its effect on IMPDH activity against K562 cells at 100 uM concentration; type: functional, Homo sapiens; in short: as §4
K562 [21] = assay: Compound was tested for its effect on IMP ribonucleotide levels of K562 cell at 100 uM concentration; type: functional, Homo sapiens; in short: as §2
K562 [22] = assay: Compound was tested for its effect on CTP ribonucleotide levels of K562 cell at 100 uM concentration; type: functional, Homo sapiens; in short: as §2
K562 [23] = assay: Compound was tested for its effect on AMP ribonucleotide levels of K562 cell at 100 uM concentration; type: functional, Homo sapiens; in short: as §2
[24] = IC50 ratio against bone marrow samples to HL-60; type: functional; in short: as §1
K562 [25] = assay: Compound was tested for its effect on CTP ribonucleotide levels of K562 cell at 50 uM concentration; type: functional, Homo sapiens; in short: as §2
K562 [26] = assay: Inhibitory concentration against K562 human myelogenous leukemia cell line; type: functional, cell-based; in short: as §5
K562 [27] = assay: Compound was tested for its effect on GDP ribonucleotide levels of K562 cell at 50 uM concentration; type: functional, Homo sapiens; in short: as §2

For NC(=O)c1csc([C@@H]2O[C@H](CO)[C@@H](O)[C@H]2O)c1, which IC50 (Homo sapiens) is on record?
Its IC50 is 21.6 µM.

What about the Control (K562 [1]) of the same molecule?
Its Control is 92%.

What about the Control (K562 [2]) of the same molecule?
Its Control is 63%.

What about the Control (K562 [3]) of the same molecule?
The Control was 58%.

And the Change (Mus musculus [4])?
Its Change is “Toxic”.

And the T/C (Mus musculus [5])?
Its T/C is 168%.

And the Control (K562 [6])?
The Control was 134%.

What about the Control (K562 [7]) of the same molecule?
The Control was 99%.

And the Control (K562 [8])?
The Control was 314%.

What about the Control (K562 [9]) of the same molecule?
Its Control is 594%.

What about the Control (K562 [10]) of the same molecule?
The Control was 105%.

What about the Control (K562 [11]) of the same molecule?
The Control was 122%.

And the Activity (K562 [12])?
Its Activity is 2.8.

And the Change (Mus musculus [13])?
Its Change is “Toxic”.

What about the Control (K562 [14]) of the same molecule?
Its Control is 37%.

And the Control (K562 [15])?
Its Control is 32%.

And the Control (K562 [16])?
The Control was 131%.

And the Control (K562 [17])?
The Control was 110%.

And the IC50 (HL-60)?
The IC50 was 13.9 µM.

And the Control (K562 [18])?
Its Control is 115%.

And the Control (K562 [19])?
Its Control is 56%.

And the Control (K562 [20])?
The Control was 22%.

What about the Control (K562 [21]) of the same molecule?
The Control was 689%.

What about the Control (K562 [22]) of the same molecule?
Its Control is 32%.

What about the Control (K562 [23]) of the same molecule?
Its Control is 131%.

What about the Ratio [24] of the same molecule?
Its Ratio is 21.9.

What about the Control (K562 [25]) of the same molecule?
The Control was 32%.

What about the IC50 (K562 [26]) of the same molecule?
Its IC50 is 8.8 µM.

What about the Control (K562 [27]) of the same molecule?
Its Control is 79%.
